Measurements from PMC7978421 (Science Advances, 2021).

Tests used:
[1] = biological target: 15N hASF1A(1-156) (Homo sapiens, UniProt Q9Y294); assay: NMR 1H-15N SOFAST HMQC titration of 15N-hASF1A; assay type: binding
In short: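 Uniformly 15N-labelled hASF1A(1-156) (M9, 15NH4Cl) at 40 μM in 50 mM tris-HCl pH 7.5, 0.1 mM EDTA, DSS, NaN3, protease inhibitors, 10% D2O. Spectra at 293 or 298 K, 600 MHz, with stepwise test compound additions. Δδ = √(ΔHN² + (0.17ΔN)²), normalised to saturation maximum. Kd fitted against total compound concentration for nine residues shifting >0.07 ppm; mean ± SD reported.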

[2] = biological target: hASF1A(1-156) (Homo sapiens, UniProt Q9Y294); assay: Isothermal titration calorimetry; assay type: binding
Sequence of hASF1A(1-156) (Q9Y294 1-156): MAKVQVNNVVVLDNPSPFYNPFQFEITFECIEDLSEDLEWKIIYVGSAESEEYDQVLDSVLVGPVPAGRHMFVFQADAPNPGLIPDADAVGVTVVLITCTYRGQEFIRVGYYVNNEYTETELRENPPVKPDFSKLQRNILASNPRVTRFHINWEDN

[3] = biological target: ASF1; conditions: cited from earlier work
[4] = VP-ITC, 20°C, 50 mM tris-HCl pH 7.5, at least duplicate

Sequence of 15N hASF1A(1-156) (Q9Y294 1-156): as above

| Compound | Kd [1] [µM] | Exchange regime upon 15N-ASF1 titration ([1]; NMR titration, chemical shift variation of hASF1A residues) | Kd [2] [µM] | Affinities times lower than the P1 to P4 peptide series ([2]; ITC) [times] | N (ITC stoichiometry) [2, 4] | ΔH [2, 4] [kcal/mol] | −TΔS [2, 4] [kcal/mol] | Affinity for ASF1 [3] |
| --- | --- | --- | --- | --- | --- | --- | --- | --- |
| CC[C@H](C)[C@H](NC(=O)[C@H](CCCNC(=N)N)NC(=O)NC[C@H](CCC(N)=O)NC(=O)NC[C@H](CC(C)C)NC(=O)NC[C@H](CCCNC(=N)N)NC(=O)NC[C@H](Cc1ccc2ccccc2c1)NC(=O)[C@H](CCCCN)NC(=O)[C@H](CCC(=O)O)NC(C)=O)C(=O)N[C@@H](C)C(N)=O [C2] | 4 ± 1 | fast exchange rate | 2.7 ± 0.6 | 10 to 80 | 1.0 ± 0.1 | -2.2 ± 0.1 | -4.8 ± 0.2 |  |
| ASTEEKWARLARRIAGAGGVTLDGFG [ip4] |  |  |  |  |  |  |  | low nanomolar range |
